Each block holds one molecule with its values, some of them ahead of it. The source made the active and inactive calls. No cut-off for these calls is given here.
Experiments:
[1] = Metabolic stability in simulated gastric fluid assessed as compound remaining at pH 1.2 after 10 mins by HPLC analysis; assay type: ADME; conditions: read-out: Stability
Procedure, shortened: (§1)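 Compounds incubated at 37 °C in simulated gastric fluid (pH 1.2), simulated intestinal fluid (pH 6.8) or 100% human plasma for up to 180 min. […] Half-life estimated from the decay.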

[2] = Stability of the compound assessed as compound remaining at 50 degC after 2 days; assay type: physicochemical; conditions: read-out: Stability
[3] = Metabolic stability in simulated intestinal fluid assessed as compound remaining at pH 6.8 measured immediately by HPLC analysis; assay type: ADME; conditions: read-out: Stability; procedure, shortened: as §1
[4] = Metabolic stability in simulated gastric fluid assessed as compound remaining at pH 1.2 after 60 mins by HPLC analysis; assay type: ADME; conditions: read-out: Stability; procedure, shortened: as §1
[5] = Metabolic stability in simulated intestinal fluid assessed as compound remaining at pH 6.8 after 2 mins by HPLC analysis; assay type: ADME; conditions: read-out: Stability; procedure, shortened: as §1
[6] = Metabolic stability in simulated gastric fluid assessed as compound remaining at pH 1.2 after 20 mins by HPLC analysis; assay type: ADME; conditions: read-out: Stability; procedure, shortened: as §1
[7] = Metabolic stability in simulated intestinal fluid assessed as compound remaining at pH 6.8 after 60 mins by HPLC analysis; assay type: ADME; conditions: read-out: Stability; procedure, shortened: as §1
[8] = Half life in simulated intestinal fluid at pH 6.8 by HPLC analysis; assay type: ADME; procedure, shortened: as §1
Rattus norvegicus [9] = test: Antiinflammatory activity in Sprague-Dawley rat assessed as plasma nitrate/nitrite at 14.94 mg/kg, po up to 8 hrs; assay type: functional
Procedure, shortened: (§2)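 Sprague–Dawley rats given compounds orally, with vehicle-dosed controls. […] Plasma nitrate/nitrite (NOx) measured by the Griess method as an indirect measure of NO released, over 8 h (sampling included 1, 2, 4 and 6 h). Plasma nitrate/nitrite AUC in µM*h.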

[10] = Metabolic stability in simulated intestinal fluid assessed as compound remaining at pH 6.8 after 5 mins by HPLC analysis; assay type: ADME; conditions: read-out: Stability; procedure, shortened: as §1
[11] = Stability of the compound assessed as compound remaining at 50 degC after 5 days; assay type: physicochemical; conditions: read-out: Stability
Procedure, shortened: (§3)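 Solid-state storage stability at room temperature and at 50 °C, followed for up to 1 month (25 days for one compound). Remaining compound measured, along with the amounts of parent drug and salicylic acid generated.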

[12] = Metabolic stability in simulated gastric fluid assessed as compound remaining at pH 1.2 after 2 mins by HPLC analysis; assay type: ADME; conditions: read-out: Stability; procedure, shortened: as §1
[13] = Metabolic stability in simulated gastric fluid assessed as compound remaining at pH 1.2 measured immediately by HPLC analysis; assay type: ADME; conditions: read-out: Stability; procedure, shortened: as §1
[14] = Stability of the compound assessed as compound remaining at RT after 1 month; assay type: physicochemical; conditions: read-out: Stability; procedure, shortened: as §3
[15] = Metabolic stability in simulated intestinal fluid assessed as compound remaining at pH 6.8 after 120 mins by HPLC analysis; assay type: ADME; conditions: read-out: Stability; procedure, shortened: as §1
Rattus norvegicus [16] = test: Antiplatelet activity in Sprague-Dawley rat assessed as inhibition of TXB2 formation at 44.82 mg/kg, po od after 7 days by EIA relative to vehicle-treated control; assay type: functional; conditions: 168 h
Procedure, shortened: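 Sprague–Dawley rats dosed orally once daily for 7 days with aspirin 30 mg/kg or prodrug 44.82 mg/kg (equimolar), with vehicle 1 ml/kg as control. Serum TXB2 levels estimated. Inhibition expressed as % reduction versus vehicle.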

[17] = Stability of the compound assessed as compound remaining at RT after 3 days; assay type: physicochemical; conditions: read-out: Stability
[18] = Metabolic stability in simulated gastric fluid assessed as compound remaining at pH 1.2 after 40 mins by HPLC analysis; assay type: ADME; conditions: read-out: Stability; procedure, shortened: as §1
[19] = Half life in simulated gastric fluid at pH 1.2 by HPLC analysis; assay type: ADME; procedure, shortened: as §1
[20] = Metabolic stability in simulated intestinal fluid assessed as compound remaining at pH 6.8 after 20 mins by HPLC analysis; assay type: ADME; conditions: read-out: Stability; procedure, shortened: as §1
[21] = Stability of the compound assessed as compound remaining at RT measured immediately; assay type: physicochemical; conditions: read-out: Stability; procedure, shortened: as §3
[22] = Stability of the compound assessed as compound remaining at 50 degC measured immediately; assay type: physicochemical; conditions: read-out: Stability; procedure, shortened: as §3
[23] = Metabolic stability in simulated gastric fluid assessed as compound remaining at pH 1.2 after 5 mins by HPLC analysis; assay type: ADME; conditions: read-out: Stability; procedure, shortened: as §1
[24] = Metabolic stability in simulated intestinal fluid assessed as compound remaining at pH 6.8 after 10 mins by HPLC analysis; assay type: ADME; conditions: read-out: Stability; procedure, shortened: as §1
[25] = AUC in Sprague-Dawley rat at 44.83 mg/kg, po; assay type: ADME, organism-based; set-up: dose 44.83 mg/kg, route oral; conditions: plasma
Procedure, shortened: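 Plasma parent-drug concentration followed over time up to 8 h. AUC in µg*h/mL from the concentration–time profile. Cmax and Tmax taken from the profile.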

Rattus norvegicus [26] = test: Toxicity in rat assessed as gastric lesion and ulcer area at 298.8 mg/kg, po after 5 hrs; assay type: organism-based, Stomach; set-up: dose 298.8 mg/kg, route oral; conditions: in vivo
[27] = Stability of the compound assessed as compound remaining at 50 degC after 1 month; assay type: physicochemical; conditions: read-out: Stability; procedure, shortened: as §3
Rattus norvegicus [28] = test: Antiinflammatory activity in Sprague-Dawley rat assessed as plasma nitrate/nitrite AUC at 14.94 mg/kg, po by Griess assay (reference value: 371.1 uM.h); assay type: functional, organism-based; set-up: dose 14.94 mg/kg; procedure, shortened: as §2
[29] = AUC in Wistar rat at 44.83 mg/kg, po; assay type: ADME, organism-based; set-up: dose 44.83 mg/kg, route oral; conditions: plasma
Procedure, shortened: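 Single oral dosing in Wistar rats to compare […]. Aspirin at 30 mg/kg or the prodrug at 44.83 mg/kg (equimolar to 30 mg/kg aspirin). Plasma aspirin measured over time. AUC in µg*h/mL.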

[30] = Half life in human plasma by HPLC analysis; assay type: ADME, cell-free; procedure, shortened: as §1
[31] = Stability of the compound assessed as compound remaining at RT after 18 days; assay type: physicochemical; conditions: read-out: Stability
[32] = Metabolic stability in simulated gastric fluid assessed as compound remaining at pH 1.2 after 180 mins by HPLC analysis; assay type: ADME; conditions: read-out: Stability; procedure, shortened: as §1
[33] = Metabolic stability in simulated gastric fluid assessed as compound remaining at pH 1.2 after 30 mins by HPLC analysis; assay type: ADME; conditions: read-out: Stability; procedure, shortened: as §1
[34] = Metabolic stability in simulated gastric fluid assessed as compound remaining at pH 1.2 after 120 mins by HPLC analysis; assay type: ADME; conditions: read-out: Stability; procedure, shortened: as §1
[35] = Metabolic stability in simulated gastric fluid assessed as compound remaining at pH 1.2 after 15 mins by HPLC analysis; assay type: ADME; conditions: read-out: Stability; procedure, shortened: as §1
[36] = Stability of the compound assessed as compound remaining at 50 degC after 25 days; assay type: physicochemical; conditions: read-out: Drug metabolism; procedure, shortened: as §3
Rattus norvegicus [37] = test: Antiinflammatory activity in Sprague-Dawley rat assessed as plasma nitrate/nitrite at 41.60 mg/kg, po after 2 hrs; assay type: functional; conditions: dose 41.6 mg/kg; procedure, shortened: as §2
[38] = Stability of the compound assessed as compound remaining at RT after 25 days; assay type: physicochemical; conditions: read-out: Drug metabolism; procedure, shortened: as §3
Rattus norvegicus [39] = test: Antiinflammatory activity in Sprague-Dawley rat assessed as plasma nitrate/nitrite at 41.60 mg/kg, po after 6 hrs relative to control; assay type: functional, organism-based; set-up: dose 41.6 mg/kg; procedure, shortened: as §2
Rattus norvegicus [40] = test: Antiinflammatory activity in Sprague-Dawley rat assessed as plasma nitrate/nitrite at 41.60 mg/kg, po after 4 hrs; assay type: functional, organism-based; set-up: dose 41.6 mg/kg; procedure, shortened: as §2
Rattus norvegicus [41] = test: Antiinflammatory activity in Sprague-Dawley rat assessed as plasma nitrate/nitrite AUC at 41.60 mg/kg, po by Griess assay (reference value: 371.1 uM.h); assay type: functional, organism-based; set-up: dose 41.6 mg/kg; procedure, shortened: as §2
Rattus norvegicus [42] = test: Antiinflammatory activity in Sprague-Dawley rat assessed as plasma nitrate/nitrite at 41.60 mg/kg, po after 1 hr; assay type: functional; conditions: dose 41.6 mg/kg; procedure, shortened: as §2
Rattus norvegicus [43] = test: Toxicity in rat assessed as gastric lesion and ulcer area at 138.67 mg/kg, po after 5 hrs; assay type: organism-based, Stomach; set-up: dose 138.67 mg/kg, route oral; conditions: in vivo
[44] = Metabolic stability in simulated gastric fluid assessed as chlorambucil level; assay type: ADME, tissue-based, Stomach; conditions: simulated gi fluid

remaining at 10 min [1]: 45%
remaining at 48 h [2]: 98.8%
remaining at 0 min [3]: 100%
remaining at 1 h [4]: 0%
remaining at 2 min [5]: 91%
remaining at 20 min [6]: 14%
remaining at 1 h [7]: 4%
half-life [8]: < 15 min
remaining at 5 min [10]: 82%
remaining at 120 h [11]: 98.2%
remaining at 2 min [12]: 78%
remaining at 0 min [13]: 100%
remaining at 730.5 h [14]: 98.6%
remaining at 2 h [15]: 0%
remaining at 72 h [17]: 98.9%
remaining at 40 min [18]: 12%
half-life [19]: < 10 min
remaining at 20 min [20]: 32%
remaining at 0 days [21]: 99.1%
remaining at 0 days [22]: 99.1%
remaining at 5 min [23]: 65%
remaining at 10 min [24]: 52%
AUC [25]: 89800 ng·h/mL
remaining at 730.5 h [27]: 88.3%
AUC [29]: 398000 ng·h/mL
half-life [30]: < 5 min
remaining at 432 h [31]: 99%
Compound: CC(=O)Oc1ccccc1C(=O)OC(C)O[N+](=O)[O-] (centres undefined)
Activity (Rattus norvegicus [9]): 180 µM
inhibition in vivo at 44.82 mg/kg (Rattus norvegicus [16]): 72.6%
Activity (Rattus norvegicus [26]): 1 mm2
AUC (Rattus norvegicus [28]): 1480 µM·h

AUC [25]: 53600 ng·h/mL
Compound: CCC(OC(=O)c1ccccc1OC(C)=O)O[N+](=O)[O-] (centres undefined)

remaining at 10 min [1]: 94%
remaining at 3 h [32]: 39%
remaining at 1 h [4]: 75%
remaining at 0.5 h [33]: 83%
remaining at 2 h [34]: 58%
remaining at 0 min [13]: 100%
half-life [19]: < 180 min
remaining at 0.25 h [35]: 83%
remaining at 5 min [23]: 96%
Compound: CCCC(OC(=O)[C@@H](C)c1ccc2cc(OC)ccc2c1)O[N+](=O)[O-] (some centres undefined)

remaining at 10 min [1]: 75%
remaining at 600 h [36]: 99%
remaining at 600 h [38]: 98.9%
remaining at 1 h [4]: 0%
remaining at 0.5 h [33]: 33%
remaining at 0 min [13]: 100%
half-life [19]: < 30 min
remaining at 0 days [21]: 99.1%
remaining at 0 days [22]: 99.1%
remaining at 0.25 h [35]: 65%
remaining at 5 min [23]: 85%
Compound: COc1ccc2cc([C@H](C)C(=O)OC(C)O[N+](=O)[O-])ccc2c1 (some centres undefined)
Activity (Rattus norvegicus [37]): 120 µM
Activity (Rattus norvegicus [39]): inactive
Activity (Rattus norvegicus [40]): inactive
AUC (Rattus norvegicus [41]): 687 µM·h
Activity (Rattus norvegicus [42]): 150 µM
Activity (Rattus norvegicus [43]): 39 mm2

Compound: CC(OC(=O)CCCc1ccc(N(CCCl)CCCl)cc1)O[N+](=O)[O-] (centres undefined)
t1/2 [44]: < 5 min

From ChEMBL document CHEMBL3352635 (Bioorg Med Chem Lett, 2014)
